The values below come from ChEMBL document CHEMBL1134512, “Bicyclic analogues of D-myo-inositol 1,4,5-trisphosphate related to adenophostin A: synthesis and biological activity” (J Med Chem, 2001).

Assay [1] can be described thus: Binding affinity towards rat liver membrane, measured using equilibrium competition binding with [3H]Inositol(1,4,5)P3.
Assay [2] can be described thus: Ratio to Ins(1,4,5)P3, for the effect on [Ca2+] release from the intracellular stores of permealized hepatocytes (ratio greater than 1 denotes greater potency and less than -1 denotes lesser potency). Type of assay: functional, Hepatocyte.
Assay [3] is described as follows: Ratio to Ins(1,4,5)P3 was measured(ratio greater than 1 denotes greater affinity and less than -1 denotes lesser affinity).
Another assay deals with Hepatocyte. Description: Hill coefficient for the effect on [Ca2+] release from the intracellular stores of permealized hepatocytes. Type of assay: cell-based. The method in brief: (§1)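 Permeabilized rat hepatocytes loaded with 45Ca2+ to steady state (5 min, 37 °C) in cytosol-like medium pH 7.0 with ATP 1.5 mM, creatine phosphate 5 mM, creatine phosphokinase 5 units/mL, FCCP 10 µM. Thapsigargin (1.25 µM) added, agonist 30 s later, store Ca2+ measured by rapid filtration after 60 s. Four-parameter logistic fit gives EC50, Hill slope, maximal release; three experiments.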

For assay [4], the species on record is Rattus norvegicus. Description: […] on [Ca2+] release from the intracellular stores of permealized hepatocytes. Type of assay: functional. The following applies: Hepatocyte. Put shortly:
as §1

Assay [5] is filed under the species Rattus norvegicus. The assay is described as follows: Fraction of total [Ca2+] stores released by a maximal concentration of the compound. Type of assay: functional. The method in brief: as §1
Assay [6] is described as follows: Hill coefficient, measured using equilibrium competition binding with [3H]Inositol(1,4,5)P3.

`Nc1ncnc2c1ncn2[C@@H]1O[C@H](CO)[C@@H](O[C@H]2O[C@H](CO)[C@@H](OP(=O)(O)O)[C@H](OP(=O)(O)O)[C@H]2O)[C@H]1OP(=O)(O)O` [ADENOPHOSTIN A] displayed a Kd in assay [1] of 0.00055 µM. Moreover, the Ratio is 9.8 in assay [2] and 8.3 in assay [3]. In addition, the Hill coefficient in the assay on Hepatocyte is 2.99; in assay [6], 1.17. The half-maximal effective concentration (EC50) in the assay listed under Rattus norvegicus [4] was 0.0092 µM. Moreover, the Max response in the assay listed under Rattus norvegicus [5] was 49%.
`O=P(O)(O)O[C@@H]1CO[C@@H]2[C@H](O)[C@@H](OP(=O)(O)O)[C@H](OP(=O)(O)O)[C@@H](O)[C@@H]2OC1`: the dissociation constant (Kd) in assay [1] turned out to be 0.098 µM. Moreover, the values for the Ratio in assay [2] and in assay [3] were -18 and -21, respectively. The values for the Hill coefficient (in the assay with Hepatocyte; in assay [6]) were 2.61 and 1.01, respectively. The same compound gave a half-maximal effective concentration (EC50) in the assay listed under Rattus norvegicus [4] of 1.65 µM. Also, the Max response in the assay listed under Rattus norvegicus [5] stood at 59%.
On to `O=P(O)(O)O[C@@H]1[C@H](O)[C@H](O)[C@@H](OP(=O)(O)O)[C@H](OP(=O)(O)O)[C@H]1O` [INS(1,4,5)P3], for which, in assay [1], the dissociation constant Kd was determined as 0.00456 µM. Besides, the Ratio in assay [2] and in assay [3] was 1 throughout. The Hill coefficient with Hepatocyte came out at 1.48; in assay [6] it was 1.16. The compound also came in with an EC50 in the assay listed under Rattus norvegicus [4] of 0.09 µM. Also, the Max response in the assay listed under Rattus norvegicus [5] is 59%.
In assay [1], `O=P(O)(O)O[C@H]1CO[C@@H]2[C@H](O)[C@@H](OP(=O)(O)O)[C@H](OP(=O)(O)O)[C@@H](O)[C@@H]2OC1` gave a dissociation constant (Kd) of 0.062 µM. The Ratio in assay [2] and in assay [3] was -14 throughout. The results for the Hill coefficient (in the assay on Hepatocyte; in assay [6]) were 2.9 and 1.12, respectively. Further, the EC50 in the assay listed under Rattus norvegicus [4] was 1.23 µM. Moreover, the Max response in the assay listed under Rattus norvegicus [5] came out at 59%.
